Assay outcomes from PubChem BioAssay.
Only some compounds are listed: those with a hit (about 9.6% of all), similar ones and a draw of the others.
Lmaj promast – inhibitors of Leishmania major promastigote growth. actives 9% (n = 200,000). inhibition, % at 10 µM. Leishmania major promastigotes, resazurin fluorescence viability. AID 1063; in the data active means inhibition above about 50%;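 further: promastigotes grown with compound for 44 hours at 28 °C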
PMI activator – activators of human phosphomannose isomerase; activation factor at 20 µM; actives 0.005% (n = 190,000); purified human PMI, coupled resazurin fluorescence, 20 min; stronger effect = higher value; 1 = vehicle control, 0 substrate-free wells; P34949;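 active means activation factor of 2 or more at 20 µM, relative to plate controls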
Target sequence (P34949 whole entry, looked up): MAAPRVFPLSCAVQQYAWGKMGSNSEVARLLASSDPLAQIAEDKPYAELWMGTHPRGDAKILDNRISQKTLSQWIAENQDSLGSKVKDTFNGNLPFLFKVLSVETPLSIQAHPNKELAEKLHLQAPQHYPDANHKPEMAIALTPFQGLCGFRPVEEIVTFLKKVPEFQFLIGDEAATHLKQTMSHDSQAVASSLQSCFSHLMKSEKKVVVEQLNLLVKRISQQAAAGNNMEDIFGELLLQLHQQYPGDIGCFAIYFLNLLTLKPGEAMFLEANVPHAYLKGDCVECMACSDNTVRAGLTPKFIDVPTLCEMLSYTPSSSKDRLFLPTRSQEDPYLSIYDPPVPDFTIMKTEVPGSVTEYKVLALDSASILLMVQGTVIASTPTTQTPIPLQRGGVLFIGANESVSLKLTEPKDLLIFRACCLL
PTEN del growth – suppresses growth of cells with PTEN deletion | viability, % at 10 µM | HCT116 PTEN-null viability, CellTiter-Glo, 60 h; stronger effect = lower value | AID 827 | actives 1.2% (n = 140,000);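 active means viability at or below a set limit, 4 SD under the median of all tested compounds, cut at about 3.7% in these data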;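 further: PTEN knockout HCT116 line with beta catenin targeted HCT116 as companion control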
PMI act hi M6P – increases human PMI activity with near-saturating mannose 6-phosphate | coupled PMI enzyme assay, resazurin fluorescence, 20 min; stronger effect = higher value; 1 = untreated enzyme, 0 = substrate-free blank | activation factor at 20 µM | actives 0.34% (n = 190,000);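 active means activation factor of 2 or more at 20 µM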
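Material: human phosphomannose isomerase with PGI, G6PDH, diaphorase coupling enzymes. Quantity: 15 ng/mL PMI. Medium: HEPES pH 7.4 buffer with MgCl2 and Tween-20. Reagent: Near-saturating mannose-6-phosphate, 1.0 mM. Compound: 20 µM single dose. Times: enzyme reaction with compound 20 min at room temperature. Detection: resorufin fluorescence at Ex 544/Em 590 nm.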
HCT116 bCat-KO – beta-catenin-lacking colon tumor cell growth suppression; HCT116 beta-catenin knockout viability, CellTiter-Glo, 60 h; stronger effect = lower value; viability, % at 10 µM; actives 1.5% (n = 140,000); AID 818;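 active means viability at or under a set limit, the compound median less 4 SD, cut at about 6% in these data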;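 further: 0% = Hyamine 1622 control at 20 µM and 100% = untreated cell control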
The depositor's hits bear a star; nt = no result shown.

SMILES	Lmaj promast	PMI activator	PTEN del growth	PMI act hi M6P	HCT116 bCat-KO
Cc1cc2ncn(C(=O)N3CCC(C)CC3)c2cc1C	1.1	1	0.7*	1	0.6*
COc1cc(/C=N/n2cnc3scc(-c4cccs4)c3c2=O)cc(OC)c1OC	-4.0	0.9	58.6	0.9	58.6
Clc1ccc2oc(-c3ccccc3)nc2c1	-1.6	0.9	87.9	1	97.3
O=C(c1ccccn1)N1N=C2/C(=C/c3ccccc3)CCCC2C1c1ccccc1 (stereo not drawn)	93.9*	0.9	65.3	0.9	67.0
Cc1ccc(C2CC(c3ccccc3)=NN2c2ccccc2)o1 (stereo not drawn)	99.8*	1.3	86.3	1.5	87.2
Cc1cccc(C(=O)N/N=C/c2ccc3c(c2)OCO3)n1	-6.4	1	97.0	1	105.2
CCN(CC)C(=O)COc1ccc(C=O)cc1OC	-4.3	0.9	96.3	1	94.8
COc1ccc(N2C(=O)c3ccccc3NC2(C)C)cc1	-4.7	1.1	nt	1.1	nt
O=C(CSc1nnc(CN2CCCCC2)n1-c1ccccc1)c1ccc2c(c1)OCO2	-7.4	0.9	79.2	0.9	88.0
CC(=O)C1=C(O)C(=O)N(c2nccs2)C1c1ccccc1 (stereo not drawn)	-3.4	1.1	97.3	1.3	107.4
COc1cc(CNCCc2ccccc2)ccc1OCC(=O)NC(C)(C)C	99.0*	1	90.8	1	79.5
CN(C)Cc1c(-c2ccc(Cl)cc2)nc2ccccn12	29.2	1.1	nt	1.1	nt
C=CCn1c(-c2cccn(Cc3ccc(Cl)cc3Cl)c2=O)n[nH]c1=S	-5.0	0.9	89.8	1	78.2
Cc1ccc(CCNC(=O)CCc2nc3ccccc3[nH]2)cc1	35.9	0.9	101.2	1	98.5
CCOc1cc(Br)c(Br)c(C=Nc2ccc(NC(C)=O)cc2)c1O	67.5*	0.8	91.6	0.6	66.8
COCCN1CC(O)=C(c2nc3ccccc3c(=O)[nH]2)C1=N	8.2	0.9	92.6	0.9	103.6
CN1CCN(C2=Cc3ccccc3Sc3cc(F)ccc32)CC1	99.9*	1	19.1	1	20.4
CCOc1ccc2nc(NCCNC(=S)NCCCN(C)C)c(C#N)cc2c1	55.5*	1	nt	0.8	nt
CCn1ccnc1CN1CCN(CC(C)C)C(CCO)C1 (stereo not drawn)	1.4	0.9	nt	0.9	nt
Cc1ccc2nc(-c3ccc(NC(=O)c4ccco4)cc3)[nH]c2c1	21.5	0.9	91.1	0.9	94.4
Cc1ccccc1-n1c(=O)c2ccccc2n2cnnc12	-1.2	1	98.1	1	94.5
O=[N+]([O-])c1ccc(N2CCN(Cc3ccccc3)CC2)c(S(=O)(=O)N2CCOCC2)c1	93.2*	1	85.5	1	89.2
CCOC(=O)c1c(C)n(-c2ccc(C)cc2)c2ccc(OCC(O)CN3CCN(C)CC3)cc12 (stereo not drawn)	100.3*	1.2	nt	1.1	nt
CCOC(=O)C1CCN(S(=O)(=O)c2ccc(Cl)cc2OC)CC1	-1.4	1	96.6	1	100.8
CCCCN(CCCC)CC(O)COc1ccccc1C(=O)Nc1ccccc1 (stereo not drawn)	90.8*	1	nt	1.1	nt
SMILES	Lmaj promast	PMI activator	PTEN del growth	PMI act hi M6P	HCT116 bCat-KO
Cc1ccc(S(=O)(=O)/N=C2/C=C(Sc3ncn[nH]3)C(=O)c3ccccc32)c(C)c1	99.1*	0	2.8*	0.1	1.9*
COC(=O)c1sc(-c2ccccc2)cc1NC(=O)c1ccc(OC)cc1	-5.2	0.9	5.8	0.9	3.1*
CC(=O)N1CCC(=O)N(C(C)C)c2ccccc21	2.9	1.1	101.3	1.1	101.6
C/C(=N\NC(=O)c1ccc(NS(=O)(=O)c2cccs2)cc1)c1ccc2c(c1)OCO2	73.6*	1	nt	1	nt
Cc1cc(C)nc(/N=C(\N)Nc2ccc(S(=O)(=O)Nc3nccc(C)n3)cc2)n1	-11.8	1.1	nt	1.1	nt
CCN(CC)CCNCc1cc(Br)ccc1OCC(=O)NCc1ccccc1	13.1	1.1	nt	1.1	nt
CCOc1cc(CNC(C)(C)C)ccc1OCC(=O)Nc1cccc(C(F)(F)F)c1	84.4*	1	nt	1	nt
CCC(=O)Nc1cccc(C(=O)/C=C/c2cc(Br)ccc2OC)c1	100.4*	0.8	0.7*	0.9	0.8*
COc1cc(N(C(=O)Cc2cccs2)C(C(=O)NC2CCCCC2)c2ccc(C)cc2)ccc1-n1cnnn1 (stereo not drawn)	63.2*	1	1.4*	1.1	15.4
CCOc1ccc(CCNC(=O)COC(=O)c2nc3nc(C)cc(C)n3n2)cc1OCC	33.9	1	91.2	1	90.8
CC(C(=O)N1CCCCCC1)c1ccc([N+](=O)[O-])cc1 (stereo not drawn)	-0.9	0.9	nt	1	nt
CCc1ccc2c(c1)C1(NN=C(c3cccc4ccccc34)S1)C(=O)N2 (stereo not drawn)	98.9*	1.1	10.7	0.8	10.2
CCCOc1ccc(S(=O)(=O)NCCCN2CCOCC2)c2ccccc12	27.8	0.9	80.9	0.9	78.0
COc1ccc(NC(=O)COC(=O)c2c3c(nc4ccccc24)CCCC3)cc1Cl	23.2	0.9	13.4	1	10.7
N#CCOc1nc(N2CCCC2)nc(N2CCCC2)n1	96.8*	1	89.3	1	88.8
CCC(CC)=C(C#N)C(=O)NC1CCCCC1	-5.2	1.1	103.3	1.1	91.7
O=C(c1ccc(C(F)(F)F)cc1)C1CCCN(C(=O)CCN2CCCO2)C1 (stereo not drawn)	-7.3	1	nt	1.1	nt
Cc1noc(C)c1C(=O)N1CCc2ccccc21	-7.3	1	107.5	1	112.9
COC(=O)c1ccc(-c2ccco2)n1Cc1nc(-c2ccc(OC)c(OC)c2)oc1C	66.0*	0.9	48.0	1	43.2
O=C(Cn1cccc1)N1CCN(C(c2ccccc2)c2ccccc2)CC1	30.3	1	98.0	1	92.9
Cc1cccc(Nc2c([N+](=O)[O-])cc(C(=O)N3CC(=O)Nc4ccccc43)cc2[N+](=O)[O-])c1	81.7*	0.9	nt	1	nt
CCC(C)C(=O)Nc1nc(C)c(-c2csc(Nc3cc(OC)ccc3OC)n2)s1 (stereo not drawn)	56.9*	0.9	61.2	0.8	66.5
Cc1ccc(S(=O)(=O)Nc2ccccc2CNc2ccccn2)cc1	58.8*	0.8	85.8	0.9	88.1
CCn1c(SCC(=O)N/N=C/c2ccc(OC)c(OC)c2)nc2ccccc21	96.8*	0.9	99.4	0.9	96.5
COc1ccc(OCC(O)CN2CCCCC2)cc1 (stereo not drawn)	7.5	0.9	87.1	0.9	106.0
Cc1ccc(NC(=S)NCC2CCN(C(C)c3ccccc3)C2)cc1 (stereo not drawn)	77.7*	0.9	nt	0.9	nt
COc1cc(/C=N/Nc2cccc(C)c2)cc(Br)c1O	-4.1	1.7	nt	2.4*	nt
COc1ccc2nc(N=Nc3ccc(O)c4ccccc34)sc2c1	97.9*	1.3	9.2	1.2	8.1
